# Published values of several laboratories.
Compound,target or system,test,system,conditions,measurement,result
Cc1cc(NC(=O)C=Cc2ccccc2)cc(-c2ccnc(N3CCC(CO)CC3)c2)c1,HeLa,"cell growth or viability, MTT",,5 µM,inhibition,81.8%
O=C(N[C@H](CO)[C@H](O)c1ccc([N+](=O)[O-])cc1)C(Cl)Cl,Vibrio alginolyticus,microbial growth,,24 h,MIC,1.25 to 2.5 µM
COc1ccc(COC[C@@](O)(CNCc2ccccc2)[C@@H]2CC[C@@H](C)C[C@H]2OCc2ccc(OC)cc2)cc1,HeLa,"cell growth or viability, MTT",,"10 µM, 72 h",inhibition,93.8%
CN[C@@H]1[C@@H](O[C@H]2O[C@H](CO)[C@@H](N)[C@H](O)[C@H]2O)OC2C[C@@H](N)[C@@H](O[C@H]3[C@H](O)[C@@H](O)[C@H](N)C[C@@H]3N)OC2[C@@H]1O (stereo partly shown),Vibrio alginolyticus,microbial growth,,24 h,MIC,> 40 µM
O=C(NC(=S)Nc1ccccc1O)c1ccco1,Leishmania major,"parasite growth, resazurin",,promastigote,IC50,6.08 µM
CN[C@H](CC(C)C)C(=O)N[C@H]1C(=O)N[C@@H](CC(N)=O)C(=O)N[C@H]2C(=O)N[C@H]3C(=O)N[C@H](C(=O)N[C@H](C(=O)O)c4cc(O)cc(O)c4-c4cc3ccc4O)[C@H](O)c3ccc(c(Cl)c3)Oc3cc2cc(c3O[C@@H]2O[C@H](CO)[C@@H](O)[C@H](O)[C@H]2O[C@H]2C[C@](C)(N)[C@H](O)[C@H](C)O2)Oc2ccc(cc2Cl)[C@H]1O,Enterococcus faecalis,microbial growth,ATCC29212,,MIC,2 µM
C=C(COCc1ccc(F)cc1)[C@@H]1CC[C@@H](C)C[C@H]1OCc1ccc(F)cc1,HeLa,"cell growth or viability, MTT",,"30 µM, 72 h",inhibition,61.5%
Cc1nc(NC(=S)NCc2ccco2)nc(-c2ccccc2)c1C(=O)N1CCC(C(=O)O)CC1,Leishmania major,"parasite growth, resazurin",,promastigote,IC50,0.18 µM
C[C@@H]1CC[C@@H]([C@@](O)(CNCc2ccccc2)COCc2ccccc2)[C@H](OCc2ccccc2)C1,HeLa,"cell growth or viability, MTT",,"30 µM, 72 h",inhibition,98.2%
O=C(NC(=S)Nc1cccc(O)c1)c1cccs1,Leishmania major,"parasite growth, resazurin",,promastigote,IC50,0.29 µM
C[C@@H]1CC[C@@H]([C@](C)(O)CNCc2ccc(F)cc2)[C@H](OCc2ccccc2)C1,HeLa,"cell growth or viability, MTT",,"30 µM, 72 h",inhibition,60.1%
O=C(NC(=S)Nc1nccs1)c1ccco1,Leishmania major,"parasite growth, resazurin",,promastigote,IC50,12.9 µM
C=CC(=O)NC1CCN(c2ncc3ncnc(Nc4ccc(Oc5ccc6c(c5)ncn6C)c(C)c4)c3n2)CC1,SNU-216,cell growth or viability,,,EC50,10.2 nM
